In ChEMBL document CHEMBL2163245 (J Med Chem, 2012):

These compounds were tested against T1, Potassium voltage-gated channel subfamily KQT member 2 (Homo sapiens, UniProt O43526) (assay: Agonist activity at KCNQ2 expressed in CHO cells incubated for 3 mins by automated patch clamp assay).
Assay type: functional, cell-based
How it was run: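 Ionworks Quattro population patch clamp on CHO cells stably expressing KCNQ2, 7,000 cells/well in extracellular solution (mM: 137 NaCl, 4 KCl, 1 MgCl2, 1.8 CaCl2, 10 HEPES, 10 glucose, pH 7.4), amphotericin B (50 μg/ml) perforation. Held -90 mV, 2,000 ms step to -10 mV; steady-state current at pulse end before and 3 min after compound; % change versus pre-compound current. Cells >100 pA and seal >30 MΩ only.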

T1 sequence (O43526 whole entry): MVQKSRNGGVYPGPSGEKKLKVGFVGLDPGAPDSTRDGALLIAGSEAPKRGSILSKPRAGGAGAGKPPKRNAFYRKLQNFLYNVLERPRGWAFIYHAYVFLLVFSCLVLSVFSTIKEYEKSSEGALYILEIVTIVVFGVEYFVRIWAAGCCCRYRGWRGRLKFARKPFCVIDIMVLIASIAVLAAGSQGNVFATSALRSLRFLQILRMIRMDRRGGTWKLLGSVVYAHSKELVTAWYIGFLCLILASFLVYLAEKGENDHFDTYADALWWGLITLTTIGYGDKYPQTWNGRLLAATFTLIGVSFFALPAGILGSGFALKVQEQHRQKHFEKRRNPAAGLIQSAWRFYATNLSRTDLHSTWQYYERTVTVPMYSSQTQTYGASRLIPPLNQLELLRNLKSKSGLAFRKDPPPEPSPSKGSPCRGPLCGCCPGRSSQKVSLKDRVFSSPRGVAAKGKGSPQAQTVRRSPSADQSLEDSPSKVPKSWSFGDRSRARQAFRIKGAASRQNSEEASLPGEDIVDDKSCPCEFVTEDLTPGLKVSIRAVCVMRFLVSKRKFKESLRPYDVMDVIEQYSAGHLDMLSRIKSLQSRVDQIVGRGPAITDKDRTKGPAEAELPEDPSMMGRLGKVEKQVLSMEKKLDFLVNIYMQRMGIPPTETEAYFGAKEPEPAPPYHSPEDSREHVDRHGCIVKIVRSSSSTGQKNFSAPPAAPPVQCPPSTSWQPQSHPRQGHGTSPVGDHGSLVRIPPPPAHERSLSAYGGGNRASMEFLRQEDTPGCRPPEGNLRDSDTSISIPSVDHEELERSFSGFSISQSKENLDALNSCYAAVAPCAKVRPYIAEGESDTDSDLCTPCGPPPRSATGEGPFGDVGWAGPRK

Row | SMILES | EC50
1 | O=C(Cc1cccc(C(F)(F)F)c1)Nc1ccccc1N1CCCC1 | 350 nM
2 | O=C(Cc1cccc(Cl)c1)Nc1ccc(N2CCCC2)cc1 | 8660 nM
3 | O=C(Cc1cccc(Cl)c1)Nc1cccc(N2CCCC2)c1 | 1020 nM
4 | O=C(Nc1ccccc1N1CCCC1)C(F)c1ccccc1 (stereo not drawn) | 990 nM
5 | O=C(Cc1ccccc1Cl)Nc1ccccc1N1CCCC1 | 950 nM
6 | CCC(C(=O)Nc1ccccc1-n1c(C)ccc1C)c1ccccc1 (racemic) | > 30000 nM
7 | O=C(Cc1cccc(Cl)c1)Nc1ccccc1N1CCOCC1 | > 30000 nM
8 | O=C(Cc1cccc(Cl)c1)Nc1ccccc1N1CCCCCC1 | > 30000 nM
9 | O=C(Cc1ccc(Cl)cc1)Nc1ccccc1N1CCCC1 | 800 nM
10 | CN(Cc1ccccc1)c1ccccc1NC(=O)Cc1cccc(Cl)c1 | > 30000 nM
11 | O=C(Cc1cccc(Cl)c1)Nc1ccccc1-n1cccc1 | 12300 nM
12 | O=C(Cc1ccccc1)Nc1ccccc1N1CCCC1 | 743 nM
13 | CCN(C)c1ccccc1NC(=O)Cc1cccc(Cl)c1 | > 30000 nM
14 | O=C(Cc1cccc(F)c1)Nc1ccccc1N1CCCC1 | 490 nM
15 | CN(C(=O)Cc1ccccc1)c1ccccc1N1CCCC1 | > 30000 nM
16 | O=C(Cc1ccc(F)cc1)Nc1ccccc1N1CCCC1 | 700 nM
17 | Cc1cccc(CC(=O)Nc2ccccc2N2CCCC2)c1 | 1320 nM
18 | O=C(Cc1ccc(F)c(F)c1)Nc1ccccc1N1CCCC1 | 1730 nM
19 | O=C(Cc1ccc(Cl)c(Cl)c1)Nc1ccccc1N1CCCC1 | 1070 nM
20 | O=C(Cc1cccc(Cl)c1)Nc1ccccc1N1CCCCC1 | 7090 nM
21 | O=C(Cc1cccc(Cl)c1)Nc1ccccc1N1CCCC1 | 170 nM
22 | COc1ccc(CC(=O)Nc2ccccc2N2CCCC2)cc1 | 1750 nM
23 | CN(C)c1ccccc1NC(=O)Cc1cccc(Cl)c1 | 27400 nM
24 | COc1cccc(CC(=O)Nc2ccccc2N2CCCC2)c1 | 2350 nM

These compounds were tested against T1, Potassium voltage-gated channel subfamily KQT member 2 (assay: Antagonist activity at KCNQ2 expressed in CHO cells incubated for 3 mins by automated patch clamp assay).
Assay type: functional, cell-based

Row | SMILES | IC50
25 | CCC(C(=O)Nc1ccc(N2CCCC2)cc1)c1ccccc1 (stereo not drawn) | 0.21 µM
26 | CCC(C(=O)Nc1ccccc1N1CCCC1)c1ccccc1 (racemic) | 0.163 µM
27 | O=C(Nc1ccccc1N1CCCC1)C1(c2ccccc2)CC1 | > 30 µM
28 | CC(C)CC(C(=O)Nc1ccccc1N1CCCC1)c1ccccc1 (racemic) | 2.22 µM
29 | CCC(C(=O)Nc1ccccc1N1CCCC1)c1ccc(OC)cc1 (racemic) | 0.38 µM
30 | CCC(C(=O)Nc1ccccc1N1CCCC1)c1ccc(F)c(F)c1 (racemic) | 0.17 µM
31 | CCC(C(=O)Nc1ccccc1N1CCCCCC1)c1ccccc1 (racemic) | > 30 µM
32 | CC(C(=O)Nc1ccccc1N1CCCC1)c1ccccc1 (racemic) | 0.26 µM
33 | CCC(C(=O)Nc1ccccc1N1CCCC1)c1ccccc1Cl (racemic) | 3.31 µM
34 | O=C(Nc1ccccc1N1CCCC1)C1CCc2ccccc21 (racemic) | 0.33 µM
35 | CCC(C(=O)N(C)c1ccccc1N1CCCC1)c1ccccc1 (racemic) | > 30 µM
36 | O=C(Nc1ccccc1N1CCCC1)C(c1ccccc1)C1CC1 (racemic) | 3.5 µM
37 | CCC(C(=O)Nc1ccccc1N1CCCC1)c1ccc(Cl)c(Cl)c1 (racemic) | 0.47 µM
38 | CCCC(C(=O)Nc1ccccc1N1CCCC1)c1ccccc1 (racemic) | 0.32 µM
39 | CCC(C(=O)Nc1ccccc1Cl)c1ccccc1 (racemic) | 15 µM
40 | CCC(C(=O)Nc1ccccc1-n1ccnc1)c1ccccc1 (racemic) | > 30 µM
41 | CCC(C(=O)Nc1ccccc1-n1cccc1)c1ccccc1 (racemic) | 5.27 µM
42 | CCC(C(=O)Nc1cccc(N2CCCC2)c1)c1ccccc1 (racemic) | > 30 µM
43 | O=C(Nc1ccccc1N1CCCC1)C1CCOc2ccccc21 (racemic) | > 30 µM
44 | CCC(C(=O)Nc1ccccc1N1C(=O)CCC1=O)c1ccccc1 (racemic) | > 30 µM
45 | CC(C)(C(=O)Nc1ccccc1N1CCCC1)c1ccccc1 | > 30 µM
46 | CCC(C(=O)Nc1ccccc1N1CCCC1)c1ccc(OC)c(OC)c1 (racemic) | 20.2 µM
47 | CCC(C(=O)Nc1ccccc1N(C)CC)c1ccccc1 (racemic) | > 30 µM
48 | CCC(C(=O)Nc1ccccc1N1CCOCC1)c1ccccc1 (racemic) | 12.7 µM
